Data as given in ChEMBL document CHEMBL4316616, “Efficacy of TLR7 agonistic imidazoquinoline as immunochemotherapeutic agent against P. Berghei ANKA infected rodent host” (Bioorg Med Chem Lett, 2019).
The source made the active and inactive calls. The rule behind the calls is not given here.

Key:
Plasmodium berghei [1] = assay: Antiparasitic activity against Plasmodium berghei ANKA infected in Laca mouse assessed as increase in IFN-gamma level in serum at 10 ug, ip administered for 4 days measured on day 10 by sandwich ELISA
Plasmodium berghei [2] = assay: Antiparasitic activity against Plasmodium berghei ANKA infected in Laca mouse assessed as increase in Treg cell level in brain at 10 ug, ip co-administered with chloroquine for 4 days measured on day 21 by flow cytometry; type: functional, organism-based
[3] = Toxicity in Laca mouse infected with Plasmodium berghei ANKA assessed as death at 10 ug, ip administered for 4 days measured on day 10 and 21; type: organism-based; conditions: in vivo, 96 h
Procedure, shortened: (§1)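 Six mice per group received 1x10⁶ parasitized RBCs (P. berghei ANKA) i.p. on D0. TLR7 agonist was given i.p., 0.2 mL/mouse, daily D0–D3. PBS-treated infected and uninfected groups served as controls. Survival was monitored alongside parasitemia from Giemsa-stained thin blood smears.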

Plasmodium berghei [4] = assay: Antiparasitic activity against Plasmodium berghei ANKA infected in Laca mouse assessed as increase in Treg cell level in brain at 10 ug, ip administered for 4 days measured on day 10 by flow cytometry; type: functional, organism-based
Plasmodium berghei [5] = assay: Antiparasitic activity against Plasmodium berghei ANKA infected in Laca mouse assessed as increase in serum IL-10 level at 10 ug, ip co-administered with chloroquine for 4 days measured on day 10 by sandwich ELISA; type: functional, organism-based
Plasmodium berghei [6] = assay: Antiparasitic activity against Plasmodium berghei ANKA infected in Laca mouse assessed as reduction in CD8+ cell level in brain at 10 ug, ip co-administered with chloroquine for 4 days measured on day 21 by flow cytometry; type: functional, organism-based
[7] = Toxicity in Laca mouse infected with Plasmodium berghei ANKA assessed as death at 10 ug, ip administered for 4 days measured on day 9; type: organism-based; conditions: in vivo, 96 h
Procedure, shortened: as §1

Plasmodium berghei [8] = assay: Antiparasitic activity against Plasmodium berghei ANKA infected in Laca mouse assessed as reduction in CD4+ cell level in brain at 10 ug, ip administered for 4 days measured on day 10 and 21 by flow cytometry; type: functional, organism-based
[9] = Toxicity in Laca mouse infected with Plasmodium berghei ANKA assessed as death at 10 ug, ip co-treated with chloroquine for 4 days measured on day 30; conditions: in vivo, 96 h
Plasmodium berghei [10] = assay: Antiparasitic activity against Plasmodium berghei ANKA infected in Laca mouse assessed as reduction in CD4+ cell level in brain at 10 ug, ip co-administered with chloroquine for 4 days measured on day 21 by flow cytometry; type: functional, organism-based
Plasmodium berghei [11] = assay: Antiparasitic activity against Plasmodium berghei ANKA infected in Laca mouse assessed as reduction in CD4+ cell level in brain at 10 ug, ip co-administered with chloroquine for 4 days measured on day 10 and 21 by flow cytometry; type: functional, organism-based
Plasmodium berghei [12] = assay: Antiparasitic activity against Plasmodium berghei ANKA infected in Laca mouse assessed as increase in serum IL-27 level at 10 ug, ip administered for 4 days measured on day 10 by sandwich ELISA; type: functional, organism-based
Plasmodium berghei [13] = assay: Antiparasitic activity against Plasmodium berghei ANKA infected in Laca mouse assessed as increase in serum IL-10 level at 10 ug, ip administered for 4 days measured on day 10 by sandwich ELISA; type: functional, organism-based
Plasmodium berghei [14] = assay: Antiparasitic activity against Plasmodium berghei ANKA infected in Laca mouse assessed as reduction in CD3+ cell level in brain at 10 ug, ip administered for 4 days measured on day 10 by flow cytometry; type: functional, organism-based
Plasmodium berghei [15] = assay: Antiparasitic activity against Plasmodium berghei ANKA infected in Laca mouse assessed as increase in serum IL-27 level at 10 ug, ip co-administered with chloroquine for 4 days measured on day 10 by sandwich ELISA; type: functional, organism-based
Plasmodium berghei [16] = assay: Antiparasitic activity against Plasmodium berghei ANKA infected in Laca mouse assessed as reduction in CD3+ cell level in brain at 10 ug, ip co-administered with chloroquine for 4 days measured on day 10 by flow cytometry; type: functional, organism-based
[17] = Toxicity in Laca mouse infected with Plasmodium berghei ANKA assessed as death at 10 ug, ip administered for 4 days measured on day 15; type: organism-based; conditions: in vivo, 96 h
Procedure, shortened: as §1

Plasmodium berghei [18] = assay: Antiparasitic activity against Plasmodium berghei ANKA infected in Laca mouse assessed as reduction in CD8+ cell level in brain at 10 ug, ip co-administered with chloroquine for 4 days measured on day 10 by flow cytometry; type: functional, organism-based
Plasmodium berghei [19] = assay: Antiparasitic activity against Plasmodium berghei ANKA infected in Laca mouse assessed as decrease in serum TNFalpha level at 10 ug, ip co-administered with chloroquine for 4 days measured on day 10 by sandwich ELISA; type: functional, organism-based
Plasmodium berghei [20] = assay: Antiparasitic activity against Plasmodium berghei ANKA infected in Laca mouse assessed as decrease in serum TNFalpha level at 10 ug, ip administered for 4 days measured on day 10 by sandwich ELISA; type: functional, organism-based
Plasmodium berghei [21] = assay: Antiparasitic activity against Plasmodium berghei ANKA infected in Laca mouse assessed as reduction in parasitemia at 10 ug, ip co-administered with chloroquine for 4 days measured on day 25 by Giemsa-staining based assay; type: functional, organism-based
Plasmodium berghei [22] = assay: Antiparasitic activity against Plasmodium berghei ANKA infected in Laca mouse assessed as reduction in CD3+ cell level in brain at 10 ug, ip co-administered with chloroquine for 4 days measured on day 21 by flow cytometry; type: functional, organism-based
Plasmodium berghei [23] = assay: Antiparasitic activity against Plasmodium berghei ANKA infected in Laca mouse assessed as increase in Treg cell level in spleen at 10 ug, ip co-administered with chloroquine for 4 days measured on day 21 by flow cytometry; type: functional, organism-based
[24] = Toxicity in Laca mouse infected with Plasmodium berghei ANKA assessed as body weight loss at 10 ug, ip administered for 4 days; type: organism-based; conditions: in vivo, 96 h
Plasmodium berghei [25] = assay: Antiparasitic activity against Plasmodium berghei ANKA infected in Laca mouse assessed as reduction in CD8+ cell level in brain at 10 ug, ip administered for 4 days measured on day 10 by flow cytometry; type: functional, organism-based
Plasmodium berghei [26] = assay: Antiparasitic activity against Plasmodium berghei ANKA infected in Laca mouse assessed as increase in IFN-gamma level in serum at 10 ug, ip co-administered with chloroquine for 4 days measured on day 10 by sandwich ELISA
[27] = Toxicity in Laca mouse infected with Plasmodium berghei ANKA assessed as death at 10 ug, ip co-treated with chloroquine for 4 days measured on day 30; conditions: in vivo, 96 h; remark: listed apart in the source
Plasmodium berghei [28] = assay: Antiparasitic activity against Plasmodium berghei ANKA infected in Laca mouse assessed as reduction in parasitemia at 10 ug, ip administered for 4 days measured on day 9 by Giemsa-staining based assay; type: functional, organism-based
Plasmodium berghei [29] = assay: Antiparasitic activity against Plasmodium berghei ANKA infected in Laca mouse assessed as decrease in Treg cell level in brain at 10 ug, ip co-administered with chloroquine for 4 days measured on day 10 by flow cytometry
Plasmodium berghei [30] = assay: Antiparasitic activity against Plasmodium berghei ANKA infected in Laca mouse assessed as increase in CD3+ cell level in spleen at 10 ug, ip administered for 4 days measured on day 10 by flow cytometry; type: functional, organism-based
Plasmodium berghei [31] = assay: Antiparasitic activity against Plasmodium berghei ANKA infected in Laca mouse assessed as increase in CD3+ cell level in spleen at 10 ug, ip co-administered with chloroquine for 4 days measured on day 10 by flow cytometry; type: functional, organism-based
Plasmodium berghei [32] = assay: Antiparasitic activity against Plasmodium berghei ANKA infected in Laca mouse assessed as change in Treg cell level in spleen at 10 ug, ip co-administered with chloroquine for 4 days measured on day 10 and 21 by flow cytometry; type: functional, organism-based
Plasmodium berghei [33] = assay: Antiparasitic activity against Plasmodium berghei ANKA infected in Laca mouse assessed as increase in Treg cell level in spleen at 10 ug, ip administered for 4 days measured on day 10 and 21 by flow cytometry; type: functional, organism-based
Plasmodium berghei [34] = assay: Antiparasitic activity against Plasmodium berghei ANKA infected in Laca mouse assessed as parasitemia at 10 ug, ip co-administered with chloroquine for 4 days measured on day 30 by Giemsa-staining based assay; type: functional
Plasmodium berghei [35] = assay: Antiparasitic activity against Plasmodium berghei ANKA infected in Laca mouse assessed as increase in serum IL-12 level at 10 ug, ip co-administered with chloroquine for 4 days measured on day 10 by sandwich ELISA; type: functional, organism-based
Plasmodium berghei [36] = assay: Antiparasitic activity against Plasmodium berghei ANKA infected in Laca mouse assessed as increase in serum IL-12 level at 10 ug, ip administered for 4 days measured on day 10 by sandwich ELISA; type: functional, organism-based
Plasmodium berghei [37] = assay: Antiparasitic activity against Plasmodium berghei ANKA infected in Laca mouse assessed as parasitemia at 10 ug, ip administered for 4 days measured on day 7 by Giemsa-staining based assay; type: functional
Plasmodium berghei [38] = assay: Antiparasitic activity against Plasmodium berghei ANKA infected in Laca mouse assessed as reduction in parasitemia at 10 ug, ip co-administered with chloroquine for 4 days measured on day 23 by Giemsa-staining based assay; type: functional, organism-based
[39] = Toxicity in Laca mouse infected with Plasmodium berghei ANKA assessed as death at 10 ug, ip co-treated with chloroquine for 4 days measured on day 30; type: organism-based; conditions: in vivo, 96 h
Procedure, shortened: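 Mice (6/group) were infected i.p. with 1x10⁶ P. berghei ANKA parasitized RBCs on D0. TLR7 agonist was given i.p. plus chloroquine 10 mg/kg orally (0.2 mL/mouse each), daily D0–D3. Survival and parasitemia (Giemsa-stained thin blood smears of individual mice) were followed for about one month.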

Compound: CCCCc1nc2c(N)nc3ccccc3c2n1Cc1ccccc1
- Activity (Plasmodium berghei [1]): Active
- Activity (Plasmodium berghei [2]): Active
- Activity [3]: Toxic
- Activity (Plasmodium berghei [4]): Active
- Activity (Plasmodium berghei [5]): Active
- Activity (Plasmodium berghei [6]): inactive
- Activity [7]: Toxic
- Activity (Plasmodium berghei [8]): Active
- Activity [9]: Toxic
- Activity (Plasmodium berghei [10]): inactive
- Activity (Plasmodium berghei [11]): Active
- Activity (Plasmodium berghei [12]): Active
- Activity (Plasmodium berghei [13]): Active
- Activity (Plasmodium berghei [14]): Active
- Activity (Plasmodium berghei [15]): Active
- Activity (Plasmodium berghei [16]): Active
- Activity [17]: Toxic
- Activity (Plasmodium berghei [18]): Active
- Activity (Plasmodium berghei [19]): Active
- Activity (Plasmodium berghei [20]): Active
- Activity (Plasmodium berghei [21]): inactive
- Activity (Plasmodium berghei [22]): inactive
- Activity (Plasmodium berghei [23]): Active
- Activity [24]: Toxic
- Activity (Plasmodium berghei [25]): Active
- Activity (Plasmodium berghei [26]): Active
- Activity [27]: Toxic
- Activity (Plasmodium berghei [28]): Active
- Activity (Plasmodium berghei [29]): Active
- Activity (Plasmodium berghei [30]): Active
- Activity (Plasmodium berghei [31]): Active
- Activity (Plasmodium berghei [32]): Active
- Activity (Plasmodium berghei [33]): Active
- Activity (Plasmodium berghei [34]): 11.65%
- Activity (Plasmodium berghei [35]): Active
- Activity (Plasmodium berghei [36]): Active
- Activity (Plasmodium berghei [37]): 5.7%
- Activity (Plasmodium berghei [38]): Active
- Activity [39]: Toxic
